Measured values reported in ChEMBL document CHEMBL1137359, “Potent and orally bioavailable 8-bicyclo[2.2.2]octylxanthines as adenosine A1 receptor antagonists” (J Med Chem, 2006).
pKi: −log10 of the molar value.

Columns and labels:
Adenosine receptor A2b = target: T1, Adenosine receptor A2b (Homo sapiens, UniProt P29275); experiment: Displacement of [125I]3-(4-aminobenzyl)-8-phenyloxyacetate-1-propyl-xanthine from human adenosine A2B receptor expressed in HEK cells; type: cell-based, HEK293
T1 sequence (P29275 whole entry): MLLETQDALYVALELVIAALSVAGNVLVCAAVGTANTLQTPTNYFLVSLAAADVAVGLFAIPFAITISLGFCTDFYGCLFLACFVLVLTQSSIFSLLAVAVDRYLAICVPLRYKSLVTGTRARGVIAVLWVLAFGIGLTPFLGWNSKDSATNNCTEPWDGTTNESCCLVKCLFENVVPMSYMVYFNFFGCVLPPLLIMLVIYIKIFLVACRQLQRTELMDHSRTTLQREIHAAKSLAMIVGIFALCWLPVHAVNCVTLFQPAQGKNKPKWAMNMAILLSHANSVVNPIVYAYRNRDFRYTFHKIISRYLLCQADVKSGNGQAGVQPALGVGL
Summary of the method: (§1)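 Membranes from stably transfected CHO-K1 (hA1) or HEK (hA2A, hA2B, hA3) cells, 2 h at room temperature in 50 mM HEPES pH 7.4, 1 mM EDTA, 5 mM MgCl2, 1 U/mL adenosine deaminase. 5% DMSO final except hA3. Full curves 10^-11–10^-5 M, seven concentrations, four determinations each. Filtration, γ-counting, Ki derived.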

Adenosine receptor A1 = target: T2, Adenosine receptor A1 (Homo sapiens, UniProt P30542); experiment: Displacement of [125I]ABA from human adenosine A1 receptor expressed in CHOK1 cells; type: cell-based, CHO-K1; summary of the method: as §1
T2 sequence (P30542 whole entry): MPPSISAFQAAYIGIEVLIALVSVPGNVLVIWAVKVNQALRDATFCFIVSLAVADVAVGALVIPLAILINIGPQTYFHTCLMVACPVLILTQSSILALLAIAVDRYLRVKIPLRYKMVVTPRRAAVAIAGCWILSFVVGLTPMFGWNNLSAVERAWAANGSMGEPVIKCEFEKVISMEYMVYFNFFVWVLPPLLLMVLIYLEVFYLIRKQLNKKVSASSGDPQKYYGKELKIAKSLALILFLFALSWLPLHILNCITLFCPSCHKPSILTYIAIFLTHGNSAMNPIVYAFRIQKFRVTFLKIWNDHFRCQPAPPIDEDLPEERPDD

[1] = target: Adenosine receptors; A1 & A2a (Homo sapiens) (UniProt P30542+P29274); experiment: Selectivity for human adenosine A1 receptor over human adenosine A2A receptor; type: protein assay
Adenosine receptor A3 = target: T3, Adenosine receptor A3 (Homo sapiens, UniProt P0DMS8); experiment: Displacement of [125I]ABA from human adenosine A3 receptor expressed in HEK cells; type: cell-based, HEK293
T3 sequence (P0DMS8 whole entry): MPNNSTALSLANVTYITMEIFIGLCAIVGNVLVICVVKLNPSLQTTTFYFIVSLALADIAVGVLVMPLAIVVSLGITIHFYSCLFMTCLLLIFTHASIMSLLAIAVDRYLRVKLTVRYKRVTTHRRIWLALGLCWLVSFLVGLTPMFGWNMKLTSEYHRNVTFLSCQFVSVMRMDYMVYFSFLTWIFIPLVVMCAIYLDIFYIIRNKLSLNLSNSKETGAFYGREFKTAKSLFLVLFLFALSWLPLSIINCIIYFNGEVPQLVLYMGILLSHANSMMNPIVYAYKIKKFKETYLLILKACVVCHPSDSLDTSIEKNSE
Summary of the method: as §1, with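 “hA3. Radioligands: 0.3 nM (hA1) or 0.6 nM (hA3) 125I-ABA, 0.7 nM 125I-ZM241385, 0.5 nM A2B ligand.” for “hA3.”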

Adenosine receptor A2a [2] = target: T4, Adenosine receptor A2a (Homo sapiens, UniProt P29274); experiment: Displacement of [125I]ZM-241385 from human adenosine A2A receptor expressed in HEK cells; type: cell-based, HEK293; summary of the method: as §1
[3] = target: T5, Adenosine receptor A3 (Homo sapiens) (UniProt P0DMS8); experiment: Displacement of [125I]ABA from human adenosine A3 receptor expressed in HEK cells relative to control; type: cell-based; design: concentration or dose not given beside the values; conditions: HEK293
T5 sequence (whole entry): T3 sequence (P0DMS8 whole entry)
Summary of the method: (§2)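 Single-point screen at 1 µM antagonist, run in duplicate, on transfected-cell membranes: CHO-K1 (hA1), HEK (hA2A, hA2B, hA3). 2 h at room temperature in 50 mM HEPES pH 7.4, 1 mM EDTA, 5 mM MgCl2, 1 U/mL adenosine deaminase; 5% DMSO except hA3. Nonspecific binding with 50 µM XAC, or 10 µM BW-1433 for hA3. Result is % radioligand bound relative to control.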

[4] = target: T6, Adenosine receptor A2b (Homo sapiens) (UniProt P29275); experiment: Displacement of [125I]3-(4-aminobenzyl)-8-phenyloxyacetate-1-propyl-xanthine from human adenosine A2B receptor expressed in HEK cells relative to control; type: cell-based; design: concentration or dose not given beside the values; conditions: HEK293; summary of the method: as §2
T6 sequence (whole entry): T1 sequence (P29275 whole entry)

[5] = target: T7, Adenosine receptor A1 (Homo sapiens) (UniProt P30542); experiment: Displacement of [125I]ABA from human adenosine A1 receptor expressed in CHOK1 cells relative to control; type: cell-based; design: concentration or dose not given beside the values; conditions: CHO-K1; summary of the method: as §2
T7 sequence (whole entry): T2 sequence (P30542 whole entry)

Adenosine receptor A2a [6] = target: T4, Adenosine receptor A2a; experiment: Displacement of [125I]ZM-241385 from human adenosine A2A receptor expressed in HEK cells relative to control; type: cell-based; design: concentration or dose not given beside the values; conditions: HEK293; summary of the method: as §2

T4 sequence (P29274 whole entry): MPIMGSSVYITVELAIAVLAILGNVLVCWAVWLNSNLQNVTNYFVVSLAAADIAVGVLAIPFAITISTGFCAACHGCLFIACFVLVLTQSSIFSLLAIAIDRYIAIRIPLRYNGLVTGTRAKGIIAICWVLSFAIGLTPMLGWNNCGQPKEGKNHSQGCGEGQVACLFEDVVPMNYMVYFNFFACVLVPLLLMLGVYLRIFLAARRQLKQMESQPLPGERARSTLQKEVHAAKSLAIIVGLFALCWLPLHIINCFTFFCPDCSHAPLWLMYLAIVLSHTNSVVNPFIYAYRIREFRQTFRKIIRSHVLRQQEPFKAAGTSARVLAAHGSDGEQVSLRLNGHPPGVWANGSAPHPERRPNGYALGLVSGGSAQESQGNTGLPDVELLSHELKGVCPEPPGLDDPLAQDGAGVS
Sequence of Adenosine receptors; A1 & A2a (Homo sapiens) (P29274 whole entry, looked up, one chain of several): as the sequence (P29274 whole entry) above

SMILES	pKi (Adenosine receptor A2b)	pKi (Adenosine receptor A1)	Ratio Ki [1]	pKi (Adenosine receptor A3)	pKi (Adenosine receptor A2a [2])	Activity [3]	Activity [4]	Activity [5]	Activity (Adenosine receptor A2a [6])
CCCn1c(=O)c2nc([C@]34CC[C@](C(=O)NCCC(=O)OC)(CC3)CC4)[nH]c2n(CCC)c1=O	6.30	7.66	63	< 5.00	5.85				
CCCn1c(=O)c2nc([C@]34CC[C@](C(=O)N5CCC(C(=O)O)CC5)(CC3)CC4)[nH]c2n(CCC)c1=O		7.02	81		5.11	100%	41%		
CCCn1c(=O)c2nc([C@]34CC[C@](C(=O)NCCN(C)C)(CC3)CC4)[nH]c2n(CCC)c1=O		8.22	22		6.88	79%	3%		
CCCn1c(=O)c2nc([C@]34CC[C@](/C=C/C(=O)O)(CC3)CC4)[nH]c2n(CCC)c1=O	7.00	8.02	333		5.48	100%			
CCCn1c(=O)c2nc([C@]34CC[C@](C(=O)OC)(CC3)CC4)[nH]c2n(CCC)c1=O			101			44%	19%		
CCCn1c(=O)c2nc([C@H]3CC[C@H](C(=O)N4CCOCC4)CC3)[nH]c2n(CCC)c1=O						88%	48%	60%	99%
CCCn1c(=O)c2nc([C@]34CC[C@](C(=O)NCC(=O)O)(CC3)CC4)[nH]c2n(CCC)c1=O		7.31	161		5.10	70%	53%		
CCCn1c(=O)c2nc([C@]34CC[C@](C(=O)N(C)CC(=O)OC)(CC3)CC4)[nH]c2n(CCC)c1=O	6.53	6.95	> 89		< 5.00	88%			
CCCn1c(=O)c2[nH]c([C@H]3CC[C@H](CO)CC3)nc2n(CCC)c1=O		7.39			6.50				

The next lines start with the values.

pKi (Adenosine receptor A2b)	pKi (Adenosine receptor A1)	Ratio Ki [1]	pKi (Adenosine receptor A3)	pKi (Adenosine receptor A2a [2])	Activity [3]	Activity [4]	Activity [5]	Activity (Adenosine receptor A2a [6])	SMILES
	7.34	49		5.65	93%	11%			CCCCNC(=O)[C@H]1CC[C@H](c2nc3c(=O)n(CCC)c(=O)n(CCC)c3[nH]2)CC1
	6.77	16		5.57	95%	28%			CCCn1c(=O)c2nc([C@H]3CC[C@H](COCc4ccccc4)CC3)[nH]c2n(CCC)c1=O
					100%	39%	46%	70%	CCCn1c(=O)c2nc([C@H]3CC[C@H](C(=O)N(CC)CC)CC3)[nH]c2n(CCC)c1=O
		8			77%	18%			CCCn1c(=O)c2nc([C@H]3CC[C@H](CO)CC3)[nH]c2n(CCC)c1=O
